As usually defined, the MIC is the lowest concentration that inhibits growth of the organism. A word on the IC50: it is the concentration needed to halve the response being measured.

In brackets after ≈: the same amount, converted by molar mass. Activity calls are given as the source filed them. The rule behind the calls is not given here.

The values that follow come from ChEMBL document CHEMBL4004784, “Antioxidant Hydroanthraquinones from the Marine Algal-Derived Endophytic Fungus Talaromyces islandicus EN-501” (J Nat Prod, 2017).

The subject of one assay is Escherichia coli. In words: Antimicrobial activity against Escherichia coli EMBLC-1 by XTT assay. Format: functional. Summed up:
(§1)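 Microplate assay on bacterial strains supplied by the Institute of Oceanology, Chinese Academy of Sciences, with chloramphenicol as the positive control.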
(Tetrazolium dyes change colour on reduction, which living cells bring about.)

A further assay relates to Edwardsiella tarda. In words: Antimicrobial activity against Edwardsiella tarda QDIO-2 by XTT assay. It counts as functional. Summed up:
as §1

For the next assay, the system named is Staphylococcus aureus. In words: Antimicrobial activity against Staphylococcus aureus EMBLC-2 by XTT assay. It counts as functional. Put shortly: as §1
Assay [1] is described as follows: Antioxidant activity assessed as DPPH radical scavenging activity. It counts as functional. Summed up: (§2)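 Radical scavenging of pure compounds against DPPH and ABTS radicals, run by previously published methods and reported as IC50 in μM. Positive controls were BHT for DPPH and ascorbic acid for ABTS.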
On the technique in general: Loss of DPPH colour is used to gauge radical scavenging.

The nature of assay [2]: Antioxidant activity assessed as ABTS radical scavenging activity. It counts as functional. Put shortly: as §2
Assay [3] concerns A2780. As to the kind of experiment: Cytotoxicity against human A2780 cells after 72 hrs by MTT assay. Format: functional, cell-based. The following applies: A2780, 72 h.
Assay [4] can be described thus: Cytotoxicity against human A2780cis cells after 72 hrs by MTT assay. It counts as functional, cell-based.
Assay [5] deals with A2780. In words: Cytotoxicity against human A2780 cells at 100 uM after 72 hrs by MTT assay. Format: functional, cell-based.
The subject of a further assay is A2780cis. In words: Cytotoxicity against human A2780cis cells at 100 uM after 72 hrs by MTT assay. It counts as functional, cell-based.

Regarding `Cc1cc(O)c2c(c1O)[C@H](O)[C@H]1C[C@@H](O)C[C@@H](O)[C@@H]1C2=O`, the MIC in the assay on Escherichia coli amounted to 32 µg/mL (≈ 109 µM); in the assay with Edwardsiella tarda, 64 µg/mL (≈ 217 µM); with Staphylococcus aureus it was 4 µg/mL (≈ 13.6 µM). The IC50 in assay [1] was 42 µM; in assay [2], 34 µM; in the assay with A2780 [3] it was above 10 µM; in [4], above 10 µM.

As to `O=C(N[C@H](CO)[C@H](O)c1ccc([N+](=O)[O-])cc1)C(Cl)Cl` [CHLORAMPHENICOL], the MIC was found to be 4 µg/mL (≈ 12.4 µM) in the assay with Escherichia coli, 2 µg/mL (≈ 6.19 µM) in the assay with Edwardsiella tarda and 2 µg/mL (≈ 6.19 µM) against Staphylococcus aureus.

For the compound `CO[C@@H]1c2c(O)cc(C)c(O)c2C(=O)[C@@H]2C[C@H](O)C[C@H](O)[C@@H]12`, the MIC entry with Escherichia coli and with Edwardsiella tarda was “inactive” throughout. In addition, in the assay on Staphylococcus aureus, the MIC is 8 µg/mL (≈ 25.9 µM). Further, the IC50 in [1] is 30 µM; in assay [2], 24 µM; in the assay on A2780 [3], above 10 µM; in [4] it was above 10 µM.

For the compound `Cc1cc(C(C)(C)C)c(O)c(C(C)(C)C)c1` [BUTYLATED HYDROXYTOLUENE], the IC50 in assay [1] came out at 61 µM.

On to `Cc1cc(O)c2c(c1O)[C@H](O)[C@H]1C[C@@H](O)C[C@H](O)[C@@H]1C2=O`, for which the MIC against Escherichia coli came out at 32 µg/mL (≈ 109 µM); in the assay on Edwardsiella tarda it was 64 µg/mL (≈ 217 µM); against Staphylococcus aureus, 4 µg/mL (≈ 13.6 µM). Moreover, the IC50 in [1] is 52 µM; in [2], 31 µM; in the assay on A2780 [3], above 10 µM; in assay [4], above 10 µM.

For `Cc1cc(O)c2c(c1O)[C@H](O)[C@H]1C[C@@H](O)CC[C@@H]1C2=O`, the MIC with Escherichia coli was determined as 64 µg/mL (≈ 230 µM); in the assay with Staphylococcus aureus it was 4 µg/mL (≈ 14.4 µM). Further, in the assay on Edwardsiella tarda, the MIC result is “inactive”. The IC50 in [1] was 12 µM; in assay [2] it was 8.3 µM; in the assay with A2780 [3], above 10 µM; in [4], above 10 µM.

With `O=C1c2c(O)cc(CO)c(O)c2[C@H](O)[C@H]2C[C@@H](O)CC[C@H]12`, the MIC came out at 16 µg/mL (≈ 54.4 µM) in the assay on Escherichia coli, 32 µg/mL (≈ 109 µM) in the assay on Edwardsiella tarda and 2 µg/mL (≈ 6.8 µM) against Staphylococcus aureus. Further, the half-maximal inhibitory concentration (IC50) in assay [1] was found to be 31 µM; in assay [2], 19 µM. In addition, the result with A2780 [5] and in the assay with A2780cis was Active.

As for `O=C1O[C@H]([C@@H](O)CO)C(O)=C1O` [ASCORBIC ACID], the concentration for half-maximal inhibition (IC50) in [2] turned out to be 16 µM.
